Laboratory results: publication PMC4624265 (Nuclear medicine and biology, 2015)

Assays:
PSMA [1] = target: T1, PSMA (Homo sapiens, UniProt Q04609); test: Reversibility assay; assay type: biochemical
[2] = test system: mice bearing CWR22Rv1 tumor xenografts; test: Ex vivo biodistribution in CWR22Rv1 tumor-bearing mice; conditions: indicated by insignificant bone uptake
Method in brief: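 Male athymic NCr-nu/nu mice carried CWR22Rv1 xenografts (about 10^6 cells in 50/50 complete medium/matrigel, right shoulder), used 4–5 weeks after implantation. Under isoflurane, HPLC-purified radiotracer (35–40 μCi in saline) was given by tail vein. For blocking, 250 μg of the PSMA inhibitor in saline was given 1 h before tracer, 4 h group only. Mice were euthanized at 1 h or 4 h, n = 4. Blood was taken by cardiac puncture; organs were weighed and gamma-counted. %ID/g was calculated against standards; two-tailed t-test, p<0.05.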

PSMA [3] = target: T1, PSMA; test: PSMA inhibition assay; assay type: biochemical

T1 sequence (Q04609 whole entry): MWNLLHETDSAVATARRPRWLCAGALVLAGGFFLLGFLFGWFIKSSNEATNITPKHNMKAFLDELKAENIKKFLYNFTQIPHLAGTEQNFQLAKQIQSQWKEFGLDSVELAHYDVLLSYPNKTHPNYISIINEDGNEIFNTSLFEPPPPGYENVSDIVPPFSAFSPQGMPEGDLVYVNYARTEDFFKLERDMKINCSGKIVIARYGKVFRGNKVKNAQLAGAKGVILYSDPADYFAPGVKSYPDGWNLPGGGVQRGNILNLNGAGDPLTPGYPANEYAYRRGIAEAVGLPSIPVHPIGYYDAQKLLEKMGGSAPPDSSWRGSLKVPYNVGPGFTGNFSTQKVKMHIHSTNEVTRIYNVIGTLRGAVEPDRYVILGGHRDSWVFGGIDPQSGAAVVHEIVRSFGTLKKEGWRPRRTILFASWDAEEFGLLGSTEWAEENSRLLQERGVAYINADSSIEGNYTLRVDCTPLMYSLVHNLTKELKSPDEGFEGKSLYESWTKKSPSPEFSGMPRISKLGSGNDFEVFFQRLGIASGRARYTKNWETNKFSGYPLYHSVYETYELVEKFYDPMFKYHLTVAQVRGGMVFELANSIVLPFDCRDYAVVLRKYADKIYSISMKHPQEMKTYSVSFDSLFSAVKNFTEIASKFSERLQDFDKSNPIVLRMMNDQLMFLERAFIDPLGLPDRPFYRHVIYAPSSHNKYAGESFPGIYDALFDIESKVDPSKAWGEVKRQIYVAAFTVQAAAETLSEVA

SMILES	Mode of binding to PSMA (PSMA [1])	Defluorination in vivo [2]	IC50 (PSMA [3])
O=C(O)CCC(NP(=O)(O)OCCC[C@@H](NC(=O)CC[C@H](NC(=O)CCCCCNC(=O)c1ccc(F)cc1)C(=O)O)C(=O)O)C(=O)O (stereo partly drawn) [compound 5, 2-(((S)-((4R)-4-carboxy-4-(4-carboxy-4-(6-(4-fluorobenzamido)hexanamido)butanamido)butoxy)(hydroxy)phosphoryl)amino) pentanedioic acid]	irreversible	no defluorination	–
NCCCCCC(=O)N[C@@H](CCC(=O)N[C@H](CCCOP(=O)(O)NC(CCC(=O)O)C(=O)O)C(=O)O)C(=O)O (stereo partly drawn) [compound 3, 2-(((S)-((4R)-4-(4-(6-aminohexanamido)-4-carboxybutanamido)-4-carboxybut-oxy) (hydroxy)phosphoryl)amino)pentanedioic acid]	irreversible	–	19 nM
